In ChEMBL document CHEMBL4342521 (J Med Chem, 2020):
Active and inactive are the calls of the source. The calls are words filed in the database; no cut-off is given here.

Columns and labels:
[1] = Half life in CD1 mouse at 5 mg/kg, iv after 24 hrs by LC-MS/MS analysis; format: ADME, organism-based; conditions: in vivo
Outline: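 Male CD-1 mice, fasted overnight, 3 per route; compound in PBS with 5% DMSO, iv bolus 5 mg/kg or oral gavage 20 mg/kg. Blood sampled at 5, 15, 30 min and 1–24 h. Plasma protein-precipitated with acetonitrile plus internal standard, quantified by LC-MS/MS (MRM). AUC by linear trapezoidal method; parameters by non-compartmental analysis.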

A549 = experiment: Antiproliferative activity against human A549 cells assessed as reduction in cell viability after 48 hrs by CellTiter-Blue assay; format: functional; conditions: A549, 48 h, read-out: LC50 (the source's name)
Outline: (§1)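 Cells grown in RPMI1640 with 10% FBS at 37 °C, 5% CO₂. 5,000–10,000 cells/well were pre-incubated overnight, and a time-zero CellTiter-Blue read was taken. Six 10-fold dilutions (top final 10 μM) were applied for 48 h, followed by 0.125 mg/mL CellTiter-Blue for 2–4 h. Resorufin fluorescence was read at ex 560/em 590 nm. […] Triplicates.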

HOP-62 = experiment: Antiproliferative activity against human HOP62 cells assessed as reduction in cell viability after 48 hrs by CellTiter-Blue assay; format: functional; conditions: HOP-62, 48 h, read-out: LC50 (the source's name); outline: as §1
HCC 2998 = experiment: Antiproliferative activity against human HCC2998 cells assessed as reduction in cell viability after 48 hrs by CellTiter-Blue assay; format: functional; conditions: HCC 2998, 48 h, read-out: LC50 (the source's name); outline: as §1
HCT-116 = experiment: Antiproliferative activity against human HCT116 cells assessed as reduction in cell viability after 48 hrs by CellTiter-Blue assay; format: functional; conditions: HCT-116, 48 h, read-out: LC50 (the source's name); outline: as §1
HT-29 = experiment: Antiproliferative activity against human HT-29 cells assessed as reduction in cell viability after 48 hrs by CellTiter-Blue assay; format: functional; conditions: HT-29, 48 h, read-out: LC50 (the source's name); outline: as §1
KM12 = experiment: Antiproliferative activity against human KM12 cells assessed as reduction in cell viability after 48 hrs by CellTiter-Blue assay; format: functional; conditions: KM12, 48 h, read-out: LC50 (the source's name); outline: as §1
LOX IMVI = experiment: Antiproliferative activity against human LOXIMVI cells assessed as reduction in cell viability after 48 hrs by CellTiter-Blue assay; format: functional; conditions: read-out: LC50 (the source's name); outline: as §1
Malme-3M = experiment: Antiproliferative activity against human MALME-3M cells assessed as reduction in cell viability after 48 hrs by CellTiter-Blue assay; format: functional; conditions: read-out: LC50 (the source's name); outline: as §1
IGROV-1 = experiment: Antiproliferative activity against human IGROV1 cells assessed as reduction in cell viability after 48 hrs by CellTiter-Blue assay; format: functional; conditions: IGROV-1, 48 h, read-out: LC50 (the source's name); outline: as §1
CAKI-1 = experiment: Antiproliferative activity against human Caki1 cells assessed as reduction in cell viability after 48 hrs by CellTiter-Blue assay; format: functional; conditions: CAKI-1, 48 h, read-out: LC50 (the source's name); outline: as §1
RXF 393 = experiment: Antiproliferative activity against human RXF393 cells assessed as reduction in cell viability after 48 hrs by CellTiter-Blue assay; format: functional; conditions: RXF 393, 48 h, read-out: LC50 (the source's name); outline: as §1
SN12C = experiment: Antiproliferative activity against human SN12C cells assessed as reduction in cell viability after 48 hrs by CellTiter-Blue assay; format: functional; conditions: read-out: LC50 (the source's name); outline: as §1
TK-10 = experiment: Antiproliferative activity against human TK10 cells assessed as reduction in cell viability after 48 hrs by CellTiter-Blue assay; format: functional; conditions: TK-10, 48 h, read-out: LC50 (the source's name)
Outline: (§2)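 NCI-60 panel lines grown in RPMI1640 with 10% FBS at 37 °C, 5% CO₂. Seeded at 5,000–10,000 cells/well and pre-incubated overnight. Exposed for 48 h to six 10-fold dilutions (top final 10 μM), with a time-zero plate read at dosing. CellTiter-Blue (0.125 mg/mL) for 2–4 h, fluorescence 560/590 nm, triplicate curves.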

UO-31 = experiment: Antiproliferative activity against human UO31 cells assessed as reduction in cell viability after 48 hrs by CellTiter-Blue assay; format: functional; conditions: UO-31, 48 h, read-out: LC50 (the source's name); outline: as §2
MCF7 = experiment: Antiproliferative activity against human MCF7 cells assessed as reduction in cell viability after 48 hrs by CellTiter-Blue assay; format: functional; conditions: MCF7, 48 h, read-out: LC50 (the source's name); outline: as §1
MDA-MB-468 = experiment: Antiproliferative activity against human MDA-MB-468 cells assessed as reduction in cell viability after 48 hrs by CellTiter-Blue assay; format: functional; conditions: MDA-MB-468, 48 h, read-out: LC50 (the source's name); outline: as §1
MV4-11 [2] = experiment: Antiproliferative activity agaisnt human MV4-11 cells expressing wild type p53/FLT3-ITD mutant assessed as cell death at 10 uM after 48 hrs by CellTiter-blue assay; format: functional, cell-based
MV4-11 [3] = experiment: Down regulation of FTL3 in human MV4-11 cells harboring wild type p53/FLT3-ITD mutant at 50 to 200 nM after 24 hrs by Western blot analysis; format: functional, cell-based
Outline: (§3)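 Cells (1,500,000 per well) grown 12 h, then drug-treated as specified. Lysed in RIPA buffer, sonicated, centrifuged, protein normalized by BCA. Run on 4–12% Bis-Tris gels in MES, transferred, probed overnight at 4 °C with primary antibodies at 1/1000. Actin served as reference for LC3-II quantitation.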

MV4-11 [4] = experiment: Induction of apoptosis in human MV4-11 cells harboring wild type p53/FLT3-ITD mutant assessed as c-FLIP degradation at 50 to 200 nM after 24 hrs by Western blot analysis; format: functional, cell-based; outline: as §3
MV4-11 [5] = experiment: Induction of autophagy in human MV4-11 cells harboring wild type p53/FLT3-ITD mutant assessed as LC-3 degradation at 50 to 200 nM after 24 hrs by Western blot analysis; format: functional, cell-based; outline: as §3
MV4-11 [6] = experiment: Down regulation of MDM2 expression in human MV4-11 cells harboring wild type p53/FLT3-ITD mutant at 50 to 200 nM after 24 hrs by Western blot analysis; format: functional, cell-based; outline: as §3
SR = experiment: Induction of apoptosis in human SR cells harboring wild type p53 assessed as pro-caspase 3 cleavage at 50 to 200 nM after 24 hrs by Western blot anlaysis; format: functional, cell-based; outline: as §3
RS4-11 [7] = experiment: Effect on LC3 degradation in human RS4:11 cells harboring wild type p53/FLT3 at 50 to 200 nM after 24 hrs by Western blot analysis; format: functional, cell-based; outline: as §3
RS4-11 [8] = experiment: Induction of apoptosis in human RS4:11 cells harboring wild type p53/FLT3 assessed as cleavage of pro-caspase 3 at 200 nM after 24 hrs by Western blot analysis; format: functional, cell-based; outline: as §3
MV4-11 [9] = experiment: Induction of apoptosis in human MV4-11 cells assessed as cell death at 200 nM after 24 hrs in presence of 50 uM z-VAD by CellTiter-blue dye based spectrophotometric analysis; format: functional
Outline: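 MV4-11 cells grown 12 h, then given 200 nM test agent alone or with z-VAD, chloroquine (5 μM) or wortmannin (100 nM) for 24 h. Viability by CellTiter-Blue (0.125 mg/mL, 2–4 h), resorufin fluorescence 560/590 nm, compared with t = 0 wells; n = 3.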

CCCNNC(=O)/C=C/c1ccc(CNCCc2c(C)[nH]c3ccccc23)cc1.O=C(O)C(F)(F)F
t1/2 [1]: 15.2 h
CC50 (A549): > 10 µM
CC50 (HOP-62): > 10 µM
CC50 (HCC 2998): 1.76 µM
CC50 (HCT-116): 0.879 µM
CC50 (HT-29): > 10 µM
CC50 (KM12): > 10 µM
CC50 (LOX IMVI): 0.537 µM
CC50 (Malme-3M): > 10 µM
CC50 (IGROV-1): > 10 µM
CC50 (CAKI-1): 4.3 µM
CC50 (RXF 393): 0.666 µM
CC50 (SN12C): > 10 µM
CC50 (TK-10): > 10 µM
CC50 (UO-31): > 10 µM
CC50 (MCF7): > 10 µM
CC50 (MDA-MB-468): > 10 µM
Activity (MV4-11 [2]): Active
Activity (MV4-11 [3]): Active
Activity (MV4-11 [4]): Active
Activity (MV4-11 [5]): Active
Activity (MV4-11 [6]): Active
Activity (SR): inactive
Activity (RS4-11 [7]): inactive
Activity (RS4-11 [8]): Active
Activity (MV4-11 [9]): inactive
